Data reported in ChEMBL document CHEMBL4033757, “Efficient Divergent Synthesis of New Immunostimulant 4″-Modified α-Galactosylceramide Analogues” (ACS Med Chem Lett, 2017).
The source made the active and inactive calls.

Columns and labels:
iNKT = experiment: Immunostimulatory activity in human iNKT cells cocultured with HeLa CD1d cells assessed as induction of IFNgamma levels at 0.01 to 1 nM after 24 hrs by ELISA; assay type: functional, cell-based
In short: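 Human iNKT cells cocultured with HeLa cells expressing CD1d plus glycolipid at varying concentrations. After 24 h incubation, IFN-γ in the culture measured by ELISA.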

Mus musculus [1] = experiment: Immunostimulatory activity in C57BL/6 mouse assessed as induction of IL-4 levels in serum at 2.0 x 10^-4 […], ip measured after 4 hrs by ELISA; assay type: functional, organism-based
In short: (§1)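 C57BL/6 mice dosed intraperitoneally with 5 μg glycolipid per animal (stated as 2.0 × 10–4 […]). Serum collected and cytokines quantified by ELISA: IFN-γ at 16 h post-injection, IL-4 at 4 h post-injection.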

Mus musculus [2] = experiment: Immunostimulatory activity in C57BL/6 mouse assessed as induction of IFNgamma levels in serum at 2.0 x 10^-4 […], ip measured after 16 hrs by ELISA; assay type: functional, organism-based; in short: as §1

Measured: Activity

CCCCCCCCCCCCCCCCCCCCCCCCCC(=O)N[C@@H](CO[C@H]1O[C@H](CO)[C@H](OC)[C@H](O)[C@H]1O)[C@H](O)[C@H](O)CCCCCCCCCCCCCC
active: all assays above

CCCCCCCCCCCCCCCCCCCCCCCCCC(=O)N[C@@H](CO[C@H]1O[C@H](CO)[C@H](O)[C@H](O)[C@H]1O)[C@H](O)[C@H](O)CCCCCCCCCCCCCC
active: all assays above

CCCCCCCCCCCCCCCCCCCCCCCCCC(=O)N[C@@H](CO[C@H]1O[C@H](CO)[C@H](OC(=O)Nc2cccc3ccccc23)[C@H](O)[C@H]1O)[C@H](O)[C@H](O)CCCCCCCCCCCCCC
active: all assays above

CCCCCCCCCCCCCCCCCCCCCCCCCC(=O)N[C@@H](CO[C@H]1O[C@H](CO)[C@H](OCc2ccc(Cl)cc2)[C@H](O)[C@H]1O)[C@H](O)[C@H](O)CCCCCCCCCCCCCC
active: all assays above

CCCCCCCCCCCCCCCCCCCCCCCCCC(=O)N[C@@H](CO[C@H]1O[C@H](CO)[C@@H](NC(=O)Nc2cccc3ccccc23)[C@H](O)[C@H]1O)[C@H](O)[C@H](O)CCCCCCCCCCCCCC
active: all assays above

C=C1[C@@H](CO)O[C@H](OC[C@H](NC(=O)CCCCCCCCCCCCCCCCCCCCCCCCC)[C@H](O)[C@H](O)CCCCCCCCCCCCCC)[C@H](O)[C@H]1O
active: all assays above
